Results taken from publication PMC3205354 (Chemistry & biology, 2011).

Legend:
FAPP1 PH domain [1] = biological target: T1, FAPP1 PH domain (Homo sapiens, UniProt Q9HB20); conditions: 5 mol% in monolayer; ref He, et al., 2011; cited from earlier work
T1 sequence (Q9HB20 1-99): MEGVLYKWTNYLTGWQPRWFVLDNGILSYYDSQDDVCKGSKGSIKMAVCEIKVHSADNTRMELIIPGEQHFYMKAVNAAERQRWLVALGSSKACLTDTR

FAPP1 PH domain [2] = biological target: T1, FAPP1 PH domain; assay: SPR equilibrium binding to lipid vesicles; conditions: read-out: Kd (SPR); POPC/POPE/PI (75:20:5) liposomes; 10 mM HEPES (pH 7.4), 160 mM KCl, 25°C
[3] = test system: GST-fusion FAPP1 PH domain; assay: Liposome binding assay; design: species or system human; conditions: SUVs of POPC, POPE, POPS and PI (50:20:15:15); 20 mM MOPS, 100 mM KCl, pH 7.0
Procedure, shortened: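 GST-tagged FAPP1 PH expressed in E. coli BL21(DE3) and purified on glutathione Sepharose. Lipids dried from CHCl3:MeOH:H2O (65:25:4) were resuspended in MOPS/KCl buffer and extruded 19 times through a 1 µm membrane. Liposomes were pelleted at 25,000 × g for 20 min, resuspended, and incubated with protein (stock 1.7 µg/µl) for 1 hr at room temperature. They were re-pelleted, and pellet and supernatant were analysed by SDS-PAGE.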

FAPP1 PH domain [4] = biological target: T1, FAPP1 PH domain; assay: NMR 1H,15N HSQC titration; assay type: binding; conditions: read-out: Kd (NMR); 25 mM Bis-Tris, 150 mM NaCl, pH 6.5, 25°C
Procedure, shortened: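 Human FAPP1 PH (aa 1–99), ¹⁵N-labeled, expressed in E. coli Rosetta (DE3) pLysS in ¹⁵NH₄Cl minimal medium (0.1 mM IPTG, room temperature, 6 hr). It was purified on Talon resin, His tag removed with thrombin, then size exclusion. HSQC spectra of 0.1–0.2 mM protein were recorded at 600 MHz with stepwise ligand addition. Normalized ¹H/¹⁵N shift changes were fitted against ligand and protein concentrations to give Kd.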

Kd (FAPP1 PH domain [2])	partitioning of GST-FAPP1 PH between supernatant and pelleted SUVs [3]	Compound	surface pressure (πc) (FAPP1 PH domain [1])	Kd (FAPP1 PH domain [4])
0.00046 mM	half of the protein associated with SUVs	CCCCCCCCCCCCCCCC(=O)OC[C@H](COP(=O)(O)O[C@H]1[C@H](O)[C@@H](O)[C@H](OP(=O)(O)O)[C@@H](O)[C@H]1O)OC(=O)CCCCCCCCCCCCCCC [C16-PtdIns(4)P]	33 mN/m	–
–	–	O=P(O)(O)OC1[C@@H](O)[C@@H](O)C(OP(=O)(O)O)[C@H](O)[C@H]1O (stereo partly shown) [Ins(1,4)P2, inositol 1,4-bisphosphate]	–	20 mM
